Laboratory results from ChEMBL document CHEMBL1128218, “New alpha-thiol dipeptide dual inhibitors of angiotensin-I converting enzyme and neutral endopeptidase EC 3.4.24.11” (J Med Chem, 1995).
Blank lines part the entries; values can stand above or below the compound they belong to.

Legend:
[1] = molecular target: T1, Neprilysin (Rattus norvegicus, UniProt P07861); assay: Evaluation of in vitro inhibitory activity against Neutral endopeptidase
T1 sequence (P07861 whole entry): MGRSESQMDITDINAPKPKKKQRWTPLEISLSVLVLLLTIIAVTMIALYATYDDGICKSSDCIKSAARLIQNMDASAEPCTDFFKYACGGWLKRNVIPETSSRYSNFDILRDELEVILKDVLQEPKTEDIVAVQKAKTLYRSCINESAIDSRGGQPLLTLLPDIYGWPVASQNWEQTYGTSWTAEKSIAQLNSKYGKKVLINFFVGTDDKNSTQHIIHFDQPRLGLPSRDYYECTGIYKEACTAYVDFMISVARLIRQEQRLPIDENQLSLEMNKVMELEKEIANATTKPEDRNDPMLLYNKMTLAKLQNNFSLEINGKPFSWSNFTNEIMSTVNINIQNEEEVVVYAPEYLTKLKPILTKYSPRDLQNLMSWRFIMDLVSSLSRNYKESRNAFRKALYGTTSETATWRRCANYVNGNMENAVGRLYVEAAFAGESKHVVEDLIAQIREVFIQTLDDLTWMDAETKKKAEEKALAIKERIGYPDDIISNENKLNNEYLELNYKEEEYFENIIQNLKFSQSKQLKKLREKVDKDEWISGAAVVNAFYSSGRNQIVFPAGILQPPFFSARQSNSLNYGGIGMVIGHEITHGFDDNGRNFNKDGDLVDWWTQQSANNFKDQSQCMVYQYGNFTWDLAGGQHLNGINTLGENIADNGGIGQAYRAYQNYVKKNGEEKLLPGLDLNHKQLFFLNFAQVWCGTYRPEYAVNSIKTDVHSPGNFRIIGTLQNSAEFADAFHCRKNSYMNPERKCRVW
Procedure, shortened: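 Rat kidney cortex membrane homogenate (4.2 μg protein) preincubated 10 min at 25 °C with increasing inhibitor concentrations. Then 500 μM GAAP (final) in 50 mM Tris pH 7.4 with leucine aminopeptidase M, 25 min at 25 °C. Done in duplicate; IC50 from curves of seven points near the IC50.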

[2] = molecular target: T2, Angiotensin-converting enzyme (Oryctolagus cuniculus, UniProt P12822); assay: Evaluation of in vitro inhibitory activity against Angiotensin I converting enzyme
T2 sequence (P12822 whole entry): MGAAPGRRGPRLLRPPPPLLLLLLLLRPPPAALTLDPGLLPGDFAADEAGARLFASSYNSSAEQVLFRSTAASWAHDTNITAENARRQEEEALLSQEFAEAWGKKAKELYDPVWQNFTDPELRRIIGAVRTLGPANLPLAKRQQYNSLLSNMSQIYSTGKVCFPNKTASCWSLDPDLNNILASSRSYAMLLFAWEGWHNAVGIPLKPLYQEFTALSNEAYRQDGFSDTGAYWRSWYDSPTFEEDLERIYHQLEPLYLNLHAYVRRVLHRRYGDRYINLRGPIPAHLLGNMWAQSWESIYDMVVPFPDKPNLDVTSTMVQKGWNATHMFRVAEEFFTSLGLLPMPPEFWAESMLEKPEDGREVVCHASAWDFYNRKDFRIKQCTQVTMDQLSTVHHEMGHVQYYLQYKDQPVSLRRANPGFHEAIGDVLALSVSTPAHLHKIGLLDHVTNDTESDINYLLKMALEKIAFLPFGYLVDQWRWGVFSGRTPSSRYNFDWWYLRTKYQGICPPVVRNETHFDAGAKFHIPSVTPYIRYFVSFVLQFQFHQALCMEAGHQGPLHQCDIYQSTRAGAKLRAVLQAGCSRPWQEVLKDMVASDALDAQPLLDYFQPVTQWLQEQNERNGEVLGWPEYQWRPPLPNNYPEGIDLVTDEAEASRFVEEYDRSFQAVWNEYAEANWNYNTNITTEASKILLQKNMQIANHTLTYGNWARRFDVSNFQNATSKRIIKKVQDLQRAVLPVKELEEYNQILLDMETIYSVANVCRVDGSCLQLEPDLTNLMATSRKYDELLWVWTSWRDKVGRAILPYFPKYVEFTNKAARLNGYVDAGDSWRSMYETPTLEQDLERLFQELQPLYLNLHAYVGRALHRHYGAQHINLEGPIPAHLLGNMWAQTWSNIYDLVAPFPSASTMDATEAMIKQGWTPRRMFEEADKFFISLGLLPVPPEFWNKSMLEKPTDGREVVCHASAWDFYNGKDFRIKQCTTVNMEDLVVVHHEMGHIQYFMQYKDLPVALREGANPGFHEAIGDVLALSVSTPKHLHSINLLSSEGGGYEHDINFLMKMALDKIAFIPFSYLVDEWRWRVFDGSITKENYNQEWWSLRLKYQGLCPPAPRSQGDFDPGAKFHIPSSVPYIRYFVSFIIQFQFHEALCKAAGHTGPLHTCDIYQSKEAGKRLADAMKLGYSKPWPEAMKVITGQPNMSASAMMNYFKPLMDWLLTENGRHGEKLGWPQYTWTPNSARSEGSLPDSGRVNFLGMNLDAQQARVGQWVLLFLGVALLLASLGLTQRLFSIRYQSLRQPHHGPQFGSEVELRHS
Procedure, shortened: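 Rabbit lung ACE in 300 mM NaCl, 100 mM KH2PO4 (pH 8.3). Enzyme and drug mixed, then hippurylhistidylleucine (2 mg/mL stock) added and incubated 75 min at room temperature. Stopped with 1 N NaOH, o-phthalaldehyde added for 10 min at 25 °C, acidified with HCl, OD read at 360 nm.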

[3] = molecular target: T3, Angiotensin-converting enzyme (Rattus norvegicus) (UniProt P47820); assay: Evaluation of plasma inhibition of Angiotensin I converting enzyme activity in conscious rat 1 hour after intravenous administration at a dose of 10 mg/kg; format: functional, organism-based; parameters: dose 10 mg/kg
T3 sequence (whole entry): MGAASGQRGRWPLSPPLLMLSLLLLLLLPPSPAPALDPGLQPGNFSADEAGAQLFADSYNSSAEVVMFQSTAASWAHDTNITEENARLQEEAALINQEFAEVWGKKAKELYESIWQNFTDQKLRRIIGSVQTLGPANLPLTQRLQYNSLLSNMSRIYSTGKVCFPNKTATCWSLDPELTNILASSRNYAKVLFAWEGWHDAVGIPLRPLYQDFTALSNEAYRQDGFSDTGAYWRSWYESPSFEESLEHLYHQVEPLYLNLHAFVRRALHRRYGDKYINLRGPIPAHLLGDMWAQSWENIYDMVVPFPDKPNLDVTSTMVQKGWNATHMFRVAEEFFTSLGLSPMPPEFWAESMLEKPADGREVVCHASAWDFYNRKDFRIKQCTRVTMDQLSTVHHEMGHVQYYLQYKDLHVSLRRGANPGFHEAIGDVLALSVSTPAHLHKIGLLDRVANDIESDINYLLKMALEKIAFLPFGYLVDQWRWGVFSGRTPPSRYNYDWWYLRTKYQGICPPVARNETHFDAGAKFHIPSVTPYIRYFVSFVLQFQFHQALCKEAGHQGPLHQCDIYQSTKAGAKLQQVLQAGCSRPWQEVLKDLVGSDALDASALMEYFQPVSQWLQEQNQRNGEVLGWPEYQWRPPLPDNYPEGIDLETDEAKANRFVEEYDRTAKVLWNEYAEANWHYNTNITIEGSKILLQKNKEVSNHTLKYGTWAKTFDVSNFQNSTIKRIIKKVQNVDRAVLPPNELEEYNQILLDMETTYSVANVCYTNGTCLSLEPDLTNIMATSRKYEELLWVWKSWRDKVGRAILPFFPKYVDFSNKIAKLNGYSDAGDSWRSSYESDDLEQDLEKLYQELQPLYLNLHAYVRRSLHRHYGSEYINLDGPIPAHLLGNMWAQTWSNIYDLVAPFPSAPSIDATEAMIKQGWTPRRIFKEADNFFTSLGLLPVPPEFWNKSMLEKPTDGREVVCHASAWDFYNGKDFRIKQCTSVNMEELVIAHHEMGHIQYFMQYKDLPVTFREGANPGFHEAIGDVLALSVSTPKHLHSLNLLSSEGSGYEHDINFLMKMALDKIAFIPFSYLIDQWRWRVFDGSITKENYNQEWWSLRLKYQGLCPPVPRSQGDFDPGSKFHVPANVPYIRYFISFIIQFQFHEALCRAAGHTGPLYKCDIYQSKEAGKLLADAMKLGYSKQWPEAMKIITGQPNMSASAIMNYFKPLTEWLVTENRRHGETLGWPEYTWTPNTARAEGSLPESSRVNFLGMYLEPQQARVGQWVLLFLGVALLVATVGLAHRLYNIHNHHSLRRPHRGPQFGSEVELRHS
Procedure, shortened: (§1)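 Male conscious normotensive Sprague-Dawley rats (275-390 g) fitted the day before with femoral arterial and venous catheters under methohexital anesthesia. Three angiotensin-I challenges (300 ng/kg iv) given as baseline. Compound given iv, ia or po (12.3 mg/kg po dose in 3% cornstarch at 1 mg/mL), then AI challenges repeated at set times. Pressor response compared with the mean baseline response and expressed as % inhibition.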

[4] = molecular target: T3, Angiotensin-converting enzyme (Rattus norvegicus); assay: Evaluation of plasma inhibition of Angiotensin I converting enzyme activity in conscious rat 2 hours after ia administration at a dose of 10 mg/kg; format: functional, organism-based; parameters: dose 10 mg/kg; procedure, shortened: as §1
[5] = molecular target: T3, Angiotensin-converting enzyme (Rattus norvegicus); assay: Evaluation of plasma inhibition of Angiotensin I converting enzyme activity in conscious rat 1 hour after ia administration at a dose of 10 mg/kg; format: functional, organism-based; parameters: dose 10 mg/kg; procedure, shortened: as §1
[6] = molecular target: T3, Angiotensin-converting enzyme (Rattus norvegicus); assay: Evaluation of plasma inhibition of Angiotensin I converting enzyme activity in conscious rat 4 hours after ia administration at a dose of 10 mg/kg; format: functional, organism-based; parameters: dose 10 mg/kg; procedure, shortened: as §1
[7] = molecular target: T3, Angiotensin-converting enzyme (Rattus norvegicus); assay: Evaluation of plasma inhibition of Angiotensin I converting enzyme activity in conscious rat 6 hours after ia administration at a dose of 10 mg/kg; format: functional, organism-based; parameters: dose 10 mg/kg; procedure, shortened: as §1
[8] = molecular target: T3, Angiotensin-converting enzyme (Rattus norvegicus); assay: Evaluation of plasma inhibition of Angiotensin I converting enzyme activity in conscious rat 6 hour after oral administration at a dose of 10 mg/kg; format: functional, organism-based; parameters: dose 10 mg/kg; procedure, shortened: as §1
[9] = molecular target: T3, Angiotensin-converting enzyme (Rattus norvegicus); details: Plasma; 10 mg/kg
[10] = molecular target: T3, Angiotensin-converting enzyme (Rattus norvegicus); assay: Evaluation of plasma inhibition of Angiotensin I converting enzyme activity in conscious rat 2 hour after oral administration at a dose of 10 mg/kg; format: functional, organism-based; parameters: dose 10 mg/kg
[11] = molecular target: T3, Angiotensin-converting enzyme (Rattus norvegicus); assay: Evaluation of plasma inhibition of Angiotensin I converting enzyme activity in conscious rat 1 hour after oral administration at a dose of 10 mg/kg; format: functional, organism-based; parameters: dose 10 mg/kg
[12] = molecular target: T3, Angiotensin-converting enzyme (Rattus norvegicus); assay: Evaluation of plasma inhibition of Angiotensin I converting enzyme activity in conscious rat 2 hours after peroral administration at a dose of 12.3 mg/kg; format: functional, organism-based; parameters: dose 12.3 mg/kg; procedure, shortened: as §1
[13] = molecular target: T3, Angiotensin-converting enzyme (Rattus norvegicus); assay: Evaluation of plasma inhibition of Angiotensin I converting enzyme activity in conscious rat 4 hours after peroral administration at a dose of 12.3 mg/kg; format: functional, organism-based; parameters: dose 12.3 mg/kg; procedure, shortened: as §1
[14] = molecular target: T3, Angiotensin-converting enzyme (Rattus norvegicus); assay: Evaluation of plasma inhibition of Angiotensin I converting enzyme activity in conscious rat 1 hour after peroral administration at a dose of 12.3 mg/kg; format: functional, organism-based; parameters: dose 12.3 mg/kg; procedure, shortened: as §1
[15] = molecular target: T3, Angiotensin-converting enzyme (Rattus norvegicus); assay: Evaluation of plasma inhibition of Angiotensin I converting enzyme activity in conscious rat 6 hours after peroral administration at a dose of 12.3 mg/kg; format: functional, organism-based; parameters: dose 12.3 mg/kg; procedure, shortened: as §1
[16] = molecular target: T3, Angiotensin-converting enzyme (Rattus norvegicus); assay: Evaluation of plasma inhibition of Angiotensin I converting enzyme activity in conscious rat 2 hours after intravenous administration at a dose of 10 mg/kg; format: functional, organism-based; parameters: dose 10 mg/kg; procedure, shortened: as §1

IC50 [1]: 3.1 nM
IC50 [2]: 37 nM
Structure (SMILES): CC(C)[C@H](S)C(=O)NC1(C(=O)N[C@@H](Cc2cccnc2)C(=O)O)CCCC1

IC50 [1]: 2 nM
IC50 [2]: 13 nM
Structure (SMILES): CC(C)[C@H](S)C(=O)NC1(C(=O)N[C@@H](Cc2c[nH]c3ccc(O)cc23)C(=O)O)CCCC1

IC50 [2]: 62 nM
Structure (SMILES): CC(C)[C@H](S)C(=O)N[C@@H](Cc1ccc(-c2ccccc2)cc1)C(=O)N[C@@H](Cc1ccc(O)cc1)C(=O)O

Structure (SMILES): COc1ccc(C[C@H](NC(=O)C2(NC(=O)[C@@H](S)C(C)C)CCCC2)C(=O)O)cc1
IC50 [1]: 2.2 nM
IC50 [2]: 19 nM

IC50 [1]: 5.2 nM
inhibition [3]: 3%
IC50 [2]: 17 nM
Structure (SMILES): O=C(O)[C@H](Cc1ccc(O)cc1)NC(=O)C1(NC(=O)C2(S)CCCC2)CCCC1

inhibition [4]: 74%
inhibition [5]: 100%
inhibition [6]: 27%
inhibition [7]: 7%
Structure (SMILES): O=C(O)CN1C(=O)[C@@H](N[C@@H](CCc2ccccc2)C(=O)O)CCc2ccccc21

IC50 [1]: 16 nM
IC50 [2]: 139 nM
Structure (SMILES): CC(C)[C@H](S)C(=O)NC1(C(=O)N[C@@H](Cc2ccc(-c3ccccc3)cc2)C(=O)O)CCCC1

IC50 [1]: 15 nM
IC50 [2]: 65 nM
Structure (SMILES): CC(C)[C@H](S)C(=O)NC1(C(=O)N[C@@H](Cc2ccc(O)cc2)C(=O)O)CC2CCC1C2 (stereo not given in full)

Structure (SMILES): CC(C)CC(NP(=O)(O)OC1O[C@@H](C)[C@H](O)[C@@H](O)[C@H]1O)C(=O)N[C@@H](Cc1c[nH]c2ccccc12)C(=O)O (single isomer, unassigned) [PHOSPHORAMIDON]
IC50 [1]: 26 nM

inhibition [8]: 13%
inhibition [9]: 36%
inhibition [4]: 60%
inhibition [5]: 96%
inhibition [6]: 26%
inhibition [7]: 3%
inhibition [10]: 78%
inhibition [11]: 100%
Structure (SMILES): C[C@H](CS)C(=O)N1CCC[C@H]1C(=O)O

inhibition [12]: 72%
inhibition [13]: 71%
inhibition [14]: 83%
inhibition [15]: 64%
Structure (SMILES): CCOC(=O)[C@H](Cc1c[nH]c2ccccc12)NC(=O)C1(NC(=O)[C@@H](SC(C)=O)C(C)C)CCCC1

IC50 [1]: 8.7 nM
inhibition [16]: 10%
inhibition [3]: 22%
IC50 [2]: 33 nM
Structure (SMILES): CC(C)[C@H](S)C(=O)NC1(C(=O)N[C@@H](Cc2ccc(O)cc2)C(=O)O)CCCCC1
